This passage reports folding enthalpy and Tm results from the array DNA melting data of Ke et al. (doi:10.1101/2024.01.08.574731).

The nature of data set [1]: folding enthalpy; higher = less favourable; fluorescence melt of hairpins on a sequencing array, two-state fit. The settings on record: sodium 0.088 M. An outline of the steps:
(§1)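 Two-state fits, bootstrapped, provided melting temperature and folding enthalpy from Cy3 fluorescence normalised to pre-quench Cy3 and to control constructs. Library hairpins with annealed Cy3 and quencher oligos were imaged on a sequenced MiSeq flow cell in 50 mM Na-HEPES pH 8.0, 25 mM NaCl, at 2.5 °C intervals up to 60 °C. Four replicates were combined with inverse-variance weighting. A 9.35 °C upward shift was applied to fitted temperatures to match UV melts.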

Data set [2] is described as follows: melting temperature; fluorescence melt of hairpins on a sequencing array, two-state fit, raised by 9.35 °C to match UV melts. The settings on record: sodium 0.088 M. An outline of the steps:
as §1

Take GAACTCCGAAAGGAATTC (((.(((....))).))): the folding enthalpy in data set [1] is -25.9 kcal/mol. In data set [2], the Tm amounted to 37.5 °C.
Regarding GAGCGTACGAAAGTACTC (((..(((....)))))), the folding enthalpy in data set [1] is -13.4 kcal/mol. Further, the Tm in data set [2] came to 27 °C.
In the same order, the values of GGCTTAGGAAACTAAACC ((.((((....)))).)) are -15.7 kcal/mol and 31.8 °C.
On to GGAGCCACGAAAGTGTCC (((..(((....)))))), for which the folding enthalpy in data set [1] is -8.88 kcal/mol. The Tm in data set [2] stood at 28.5 °C.
With GAAATCCGAAAGGACTTC (((.(((....))).))), the folding enthalpy in data set [1] was -29.8 kcal/mol. Also, the Tm in data set [2] is 37.6 °C.
In the same order, the values of GCTAGTGGAAACACTGGC ((.((((....)))).)) are -32.2 kcal/mol and 51.7 °C.
In the same order, the values of GCGGCGCGAAAGCCTCGC (((..((....))..))) are -18.6 kcal/mol and 55.8 °C.
Regarding GATCTTGACCAAGATC ((((((....)))))), in data set [1], the folding enthalpy is -38.3 kcal/mol. Also, the Tm in data set [2] turned out to be 49.3 °C.
GATCTGCGCTCAGATC ((((((....)))))): the folding enthalpy in data set [1] is -39.7 kcal/mol. For the same sequence, the Tm in data set [2] was 49.3 °C.
For the sequence GCTTTCGGAAACGAGAGC (((.(((....))).))), the folding enthalpy in data set [1] is -47 kcal/mol. Besides, the Tm in data set [2] was 49.1 °C.
Take CGAAACGGAAACGTCTCG (((.(((....))).))): in data set [1], the folding enthalpy is -27.3 kcal/mol. Further, in data set [2], the Tm came out at 39 °C.
The matching figures for GTCCGGACGAAAGTCGAC (((..(((....)))))): -14 kcal/mol and 35.5 °C.
In the case of GCGTTGGGAAACTAGCGC (((.(.(....).).))), the folding enthalpy in data set [1] is -35.9 kcal/mol. For the same sequence, the Tm in data set [2] worked out at 47.9 °C.
The matching figures for GCGACTATTCGC ((((....)))): -19.3 kcal/mol and 47.4 °C.
In the same order, the values of GCTCTAGCGAAAGCTAGC (((..(((....)))))) are -5.88 kcal/mol and 38.3 °C.
In the same order, the values of GCACCGCGAAAGCTCTGC (((..((....))..))) are -10.9 kcal/mol and 27.4 °C.
On to GCCAAAGGAAACTCTGGC ((((.((....)).)))), for which the folding enthalpy in data set [1] was -32.6 kcal/mol. Besides, the Tm in data set [2] worked out at 35.4 °C.
Take GTGACAGAAATGTCAC ((((((....)))))): the folding enthalpy in data set [1] is -35.7 kcal/mol. The Tm in data set [2] was 57.6 °C.
For the sequence GCTTGGCGAAAGCCCAGC (((.(((....))).))), the folding enthalpy in data set [1] was -36.6 kcal/mol. The Tm in data set [2] came to 51.2 °C.
The matching figures for GTAGTCCCGAAAGGGTAC (((..(((....)))))): -10.8 kcal/mol and 31.5 °C.
In the same order, the values of GATCTTGTCTAAGATC ((((((....)))))) are -40.6 kcal/mol and 48.4 °C.
Consider GCGAACGTTCGC ((((....)))), for which the folding enthalpy in data set [1] was -39.5 kcal/mol. For the same sequence, in data set [2], the Tm was found to be 55.8 °C.
The matching figures for GATAAGGGAAACCTTATC (((((((....))))))): -44.2 kcal/mol and 49.7 °C.
The matching figures for GAAGTTGGAAACGACTTC (((((.(....).))))): -39 kcal/mol and 47.4 °C.
With CGGCCTCGGAAACGACCG (((..(((....)))))), the folding enthalpy in data set [1] was -18.7 kcal/mol. In addition, the Tm in data set [2] turned out to be 34.5 °C.
On to GCATACGCGAAAGCGTGC (((..(((....)))))), for which the folding enthalpy in data set [1] was -10.8 kcal/mol. Further, the Tm in data set [2] turned out to be 48.7 °C.
With GGCTGGACGAAAGTCGCC (((..(((....)))))), the folding enthalpy in data set [1] was -20.2 kcal/mol. The Tm in data set [2] is 52.5 °C.
The matching figures for GCGGCGGCGAAAGCCCGC (((..(((....)))))): -12.3 kcal/mol and 65.6 °C.
In the same order, the values of GAGTCCGAAAGGATGCTC ((((((....)))..))) are -16.9 kcal/mol and 40.5 °C.
GTTCTTGGAAACAAGAGC (.(((((....))))).): in data set [1], the folding enthalpy was -19.6 kcal/mol. In data set [2], the Tm is 41.5 °C.
The matching figures for GTCTACGAAAGTATGAC ((((((....))).))): -23.8 kcal/mol and 42.3 °C.
The matching figures for GGATTAGGAAACTAATCC (((((((....))))))): -40.5 kcal/mol and 55 °C.
Regarding GTGACACGAAAGTGACAC (((.(((....))).))), the folding enthalpy in data set [1] is -39.7 kcal/mol. Further, the Tm in data set [2] was 58.7 °C.
The matching figures for GATATCGCGAAAGCGATC (((..(((....)))))): -7.08 kcal/mol and 35.2 °C.
Regarding CGCTTCGGAAACGAGGCG (((.(((....))).))), the folding enthalpy in data set [1] was -42.4 kcal/mol. Further, the Tm in data set [2] worked out at 55.9 °C.
The matching figures for GATCGAGCATCGATC ((((((...)))))): -41.3 kcal/mol and 58.7 °C.
The matching figures for GCGGTCTCGAAAGAGCGC (((..(((....)))))): -38.2 kcal/mol and 58.6 °C.
The matching figures for GATCGATCATTCGATC ((((((....)))))): -39.5 kcal/mol and 53.7 °C.
Consider GTGGGCGAAAGCCTCAC ((((((....))).))), for which the folding enthalpy in data set [1] was -15.5 kcal/mol. In addition, in data set [2], the Tm was 51.9 °C.
In the same order, the values of GATCTACGGGTAGATC ((((((....)))))) are -42.6 kcal/mol and 51.1 °C.
As for GGAAGTACGAAAGTATCC (((..(((....)))))), the folding enthalpy in data set [1] was -11.1 kcal/mol. Further, in data set [2], the Tm was found to be 23.4 °C.
GCACCTCGAAAGAGCTGC (((.(((....))).))): the folding enthalpy in data set [1] was -25.5 kcal/mol. In addition, the Tm in data set [2] was 42.2 °C.
In the case of GGATCGAAAGATCC (((((....))))), the folding enthalpy in data set [1] was -29.6 kcal/mol. Besides, the Tm in data set [2] amounted to 65.3 °C.
As for GTGACTCCGAAAGGACAC (((..(((....)))))), the folding enthalpy in data set [1] was -9.23 kcal/mol. For the same sequence, in data set [2], the Tm was 35.4 °C.
On to GCCGACCGAAAGGTGGGC (((.(((....))).))), for which the folding enthalpy in data set [1] is -34.4 kcal/mol. Besides, the Tm in data set [2] came to 67.4 °C.
On to GATCAATTGCTTGATC ((((((....)))))), for which, in data set [1], the folding enthalpy was -33.7 kcal/mol. Also, the Tm in data set [2] stood at 43.5 °C.
In the same order, the values of CGCTAGCGGAAACGCGCG (((..(((....)))))) are -25.3 kcal/mol and 52.7 °C.
In the same order, the values of GATCGAATCGTCGATC ((((((....)))))) are -32.1 kcal/mol and 51.4 °C.
As to GACGGCGGAAACGCCGCC (.(((((....))))).), the folding enthalpy in data set [1] is -8.56 kcal/mol. In addition, the Tm in data set [2] was found to be 54.9 °C.
On to GCGCTACGAAAGTACCGC (((.(((....))).))), for which, in data set [1], the folding enthalpy is -36.1 kcal/mol. For the same sequence, the Tm in data set [2] is 48.5 °C.
The matching figures for CGAGTCGGAAACGAATCG (((.(((....))).))): -39.9 kcal/mol and 52.2 °C.
With CGCGGATGATTCCGCG ((((((....)))))), the folding enthalpy in data set [1] was -31.2 kcal/mol. Moreover, in data set [2], the Tm is 69.3 °C.
As to GAAGCGGGAAACCACTTC ((((.((....)).)))), the folding enthalpy in data set [1] was -32.1 kcal/mol. Besides, in data set [2], the Tm amounted to 41.8 °C.
In the same order, the values of GCGACAGGAAACCATCGC ((((..(....)..)))) are -17 kcal/mol and 35.8 °C.
In the same order, the values of CCATAGAAATATGG (((((....))))) are -11.6 kcal/mol and 35.2 °C.
The matching figures for GCCTGGCGAAAGCGAGGC ((((.((....)).)))): -26.8 kcal/mol and 68.2 °C.
With GCAACGCGAAAGCGTAGC ((.((((....)))).)), in data set [1], the folding enthalpy was -17.6 kcal/mol. For the same sequence, in data set [2], the Tm amounted to 61.9 °C.
As for GGAACTGCGAAAGCATCC (((..(((....)))))), the folding enthalpy in data set [1] was -6.59 kcal/mol. Also, in data set [2], the Tm came out at 24.6 °C.
With GTCTATCGAAAGATTGAC (((.(((....))).))), in data set [1], the folding enthalpy is -35.1 kcal/mol. The Tm in data set [2] came to 46.3 °C.
Take GATCCAATTCTGGATC ((((((....)))))): the folding enthalpy in data set [1] is -39.7 kcal/mol. For the same sequence, the Tm in data set [2] came out at 49.5 °C.
On to GCGGAGGCGAAAGCCCGC (((..(((....)))))), for which the folding enthalpy in data set [1] was -21.7 kcal/mol. Further, the Tm in data set [2] came to 66.6 °C.
In the same order, the values of GATCCCTCTTGGGATC ((((((....)))))) are -36.8 kcal/mol and 63.7 °C.
In the same order, the values of GCAAGGCGAAAGCCGGGC ((..(((....)))..)) are -20.9 kcal/mol and 65.5 °C.
Turning to GGATCTGGAAACAGATCC (((((((....))))))), the folding enthalpy in data set [1] was -47.9 kcal/mol. The Tm in data set [2] is 62.4 °C.
The matching figures for GCAACAGAAATGTTGC ((((((....)))))): -40.1 kcal/mol and 56.6 °C.
The matching figures for GCCGTACGAAAGTATGGC (((.(((....))).))): -42.8 kcal/mol and 61.4 °C.
The matching figures for CAGTCGAAAGACTG (((((....))))): -27.2 kcal/mol and 61.4 °C.
On to GGGAGCGAAAGCTGACCC ((((((....)))..))), for which the folding enthalpy in data set [1] is -16.5 kcal/mol. In data set [2], the Tm was 45.9 °C.
In the same order, the values of GCGGCTGCCGC ((((...)))) are -31.2 kcal/mol and 57.1 °C.
GCCACAGGAAACTACGGC (((..((....))..))): the folding enthalpy in data set [1] was -30.8 kcal/mol. Besides, the Tm in data set [2] stood at 39.5 °C.
In the same order, the values of GGAGTTGGAAACGATTCC (((.(.(....).).))) are -19.6 kcal/mol and 40.8 °C.
Regarding GATCTATCGCTAGATC ((((((....)))))), the folding enthalpy in data set [1] is -15 kcal/mol. Moreover, the Tm in data set [2] is 39.8 °C.
In the same order, the values of GCACTCGAAAGAGTATGC ((((((....)))..))) are -16.2 kcal/mol and 42.1 °C.
As for GTGTTGCGAAAGCAGCAC (((.(((....))).))), in data set [1], the folding enthalpy is -30.2 kcal/mol. Besides, the Tm in data set [2] amounted to 64.3 °C.
